High-throughput results (PubChem BioAssay)
This is a sample that favours compounds with a hit; in the whole collection about 1.9% have one here.
TDP2 inh – blocks human TDP2 phosphodiesterase activity. O95551. recombinant TDP2, T5PNP hydrolysis, p-nitrophenol absorbance 415 nm. inhibition, % at 12.8 µM. actives 0.34% (n = 370,000);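 active means inhibition above the mean of all tested compounds plus 3 SD, set per campaign, cut at about 25% in these data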;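 further: 0% = DMSO with enzyme and 100% = buffer with substrate but no TDP2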
Target sequence (O95551 whole entry, looked up): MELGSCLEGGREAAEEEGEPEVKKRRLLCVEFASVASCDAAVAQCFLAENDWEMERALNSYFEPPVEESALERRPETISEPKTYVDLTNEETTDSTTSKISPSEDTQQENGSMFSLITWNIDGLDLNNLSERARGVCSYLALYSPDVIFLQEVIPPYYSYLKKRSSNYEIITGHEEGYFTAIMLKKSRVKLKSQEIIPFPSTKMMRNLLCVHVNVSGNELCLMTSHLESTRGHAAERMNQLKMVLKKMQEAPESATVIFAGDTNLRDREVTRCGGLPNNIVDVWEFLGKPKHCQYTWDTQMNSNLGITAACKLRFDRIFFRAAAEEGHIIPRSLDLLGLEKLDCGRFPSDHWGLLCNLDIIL
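test system = human TDP2 enzyme | input = TDP2 enzyme at 120 nM final | medium = 50 mM Tris-HCl pH 7.5 with Mg2+, KCl, DTT, BSA | also added = T5PNP substrate, 5 mM | times = 2 h at 37 °C | technique = epi absorbance | benchmarks = high control without enzyme, low control DMSO plus TDP2 | replication = each compound tested once, singlicate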
MBD2 inh – blocks human MBD2 binding to methylated DNA | TR-FRET, MBD2 binding to methylated oligonucleotide | inhibition, % at 4.4 µM | actives 0.31% (n = 370,000); in the data active means inhibition above about 13%
UHRF1 binding – human UHRF1 methylated DNA binding inhibitors | Q96T88 | UHRF1 binding to methylated oligo, TR-FRET | inhibition, % at 4.4 µM | actives 0.75% (n = 370,000);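 further: UHRF1 SRA domain binding a hemimethylated CpG hairpin DNA probe; 0% = median of test compound wells and 100% = reference inhibitor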
Casp6 inh – blocks human caspase-6 cleavage activity | actives 0.53% (n = 350,000) | purified caspase-6, Z-VEID-R110 cleavage fluorescence | inhibition, % at 12.5 µM;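 active means mean inhibition across replicates at least about 35%, with every replicate also reaching that limit, limit read from the data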;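 further: 0% = median of neutral control wells and 100% = no fluorescence left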
Target sequence (P55212 24-179 limits assumed): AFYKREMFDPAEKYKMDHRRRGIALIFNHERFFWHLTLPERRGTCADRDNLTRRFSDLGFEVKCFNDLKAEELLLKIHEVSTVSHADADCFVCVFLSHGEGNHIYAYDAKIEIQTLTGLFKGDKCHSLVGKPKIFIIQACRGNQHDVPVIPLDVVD
Target sequence (P55212 194-293 limits assumed): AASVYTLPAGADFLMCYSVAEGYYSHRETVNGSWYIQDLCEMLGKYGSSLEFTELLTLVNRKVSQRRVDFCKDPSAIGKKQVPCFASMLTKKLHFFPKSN
LEDGF integ inh – blocks HIV-1 LEDGF/p75-dependent DNA integration; TR-FRET IN-LEDGF/p75 DNA integration, Eu/Cy5; inhibition, % at 3.7 µM; actives 0.64% (n = 370,000); AID 743269;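 active means inhibition above the screen-wide mean plus 3 SD, cut at about 13% in these data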;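 further: signal is the Cy5 over europium emission ratio at 671 and 618 nm; 0% = plate median of compound wells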
NSD2 HMT inh – inhibitors of human histone methyltransferase NSD2. AID 743445. inhibition, % at 12.5 µM. NSD2 peptide methylation, AlphaScreen, 120 min. actives 0.54% (n = 310,000); in the data active means inhibition above about 50%
UHRF1 ctr MBD2 – UHRF1 methyl-oligo binding inhibition as MBD2 counter-screen | UHRF1 binding to methylated oligonucleotide, TR-FRET | AID 720530 | inhibition, % at 4.4 µM | actives 25% (n = 1,000) | shares compounds with MBD2 inh;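 further: UHRF1 SRA domain binding a labeled hemimethylated CpG hairpin DNA; 0% = vehicle only and 100% = reference inhibitor with vehicle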
MBD2 DBD conf – confirmation of human MBD2-DBD methylated oligonucleotide binding inhibitors. shares compounds with MBD2 inh. inhibition, % at 4.4 µM. TR-FRET MBD2-DBD binding to methylated oligonucleotide. actives 26% (n = 1,000); in the data active means inhibition above about 14%
Numbers without * were called inactive; nt = no result shown; ! = not active in a repeat. Unless noted, no stated cut-off is given here; in the data, active means inhibition above about 21%; inactive means the rest.

SMILES	TDP2 inh	MBD2 inh	UHRF1 binding	Casp6 inh	LEDGF integ inh	NSD2 HMT inh	UHRF1 ctr MBD2	MBD2 DBD conf
O=C(O)/C(=C\c1ccc(Br)cc1)c1ccc(S(=O)(=O)N2CCCCC2)s1	7	-5	-2	34	4	7	nt	nt
CCOC(=O)C1(Cc2ccccc2C)CCCN(C(=O)c2sccc2C)C1 (configuration not stated)	4	-6	-2	-6	3	-2	nt	nt
COC(=O)C1CCN(C(c2cccs2)c2sc3nc(C)nn3c2O)CC1 (configuration not stated)	7	19*	10	-2	-2	nt	1	2
C[C@H](O)C#Cc1cnc2c(c1)C(=O)N([C@@H](C)CO)C[C@H](C)[C@H](CN(C)C(=O)Cc1ccncc1)O2	nt	nt	nt	-1	nt	nt	nt	nt
CCOc1ccc(NC(=O)COC(=O)c2cc(S(=O)(=O)N3CCCC3)ccc2C)cc1	-18	3	2	2	1	-2	nt	nt
O=C(CC1C(=O)NCCN1C(=O)Nc1ccccc1)Nc1cc(Cl)cc(Cl)c1 (configuration not stated)	-8	0	-3	3	1	0	nt	nt
CCOc1ccc(NC(=O)c2cccc(-n3cccc3)c2)cc1S(=O)(=O)N1CCOCC1	10	31*	54*	6	6	11	77*	68*
O=S(=O)(NCc1ccccc1)c1ccc(Cl)cc1	-14	4	-2	nt	0	8	nt	nt
CC(=O)Nc1sc2c(c1-c1nc3ccccc3s1)CCN(C(C)C)CC2	-6	22*	3	nt	0	nt	7	26*
Fc1ccc(-c2nc3c4ccccc4ccn3c2Cc2cccc(F)c2)cc1	-1	1	5	-3	-3	nt	nt	nt
Cc1cc(C(=O)N2CCOCC2)c(C)o1	-16	15*	22*	-6	2	2	8	3
CC(C)[C@H](NS(=O)(=O)c1ccc2c(c1)OCCO2)C(=O)OCC(=O)Nc1ccccc1	3	19*	28*	nt	9	nt	9	1
COc1ccc(-c2oc3ncnc(NCCCN(C)C)c3c2-c2ccc(OC)cc2)cc1	-4	15*	5	-2	2	7	14	10
O=C(C1COc2ccccc2O1)N1CCOCC1 (configuration not stated)	-10	14*	3	nt	-7	-2	10	6
COC(=O)c1ccc(CSc2nc3c(c(=O)[nH]2)CCC3)cc1	-1	15*	0	-1	-2	nt	3	3
Cc1ccccc1OCC(=O)NS(=O)(=O)c1ccc(Cl)cc1	5	14*	-2	0	0	-2	3	2
O=C(NCc1ccccc1Cl)C1CCN(S(=O)(=O)N2CCCCC2)CC1	2	20*	25*	nt	-1	1	4	1
CC(C)NC(=O)N(C)C[C@H]1OCCCC[C@@H](C)Oc2ccc(NS(=O)(=O)c3ccccc3)cc2C(=O)N([C@H](C)CO)C[C@H]1C	nt	nt	nt	0	nt	nt	nt	nt
COc1cccc2c1C(=O)c1c(O)c3c(c(O)c1C2=O)CC(O)(C(=O)CO)CC3OC1CC(N(C)C)C(O)C(C)O1 (configuration not stated)	0	113*	97*	-6	13	24	99*	111*
CN(C)c1ccc(-c2nnc(-c3cccs3)o2)cc1	1	3	-1	5	-1	-6	nt	nt
O=C1CCCN1CC(O)CS(=O)(=O)Cc1ccc(Cl)c(Cl)c1 (configuration not stated)	-17	16*	4	0	-1	0	7	3
CN1CCN(C(c2ccc(F)cc2)c2ccc3cccnc3c2O)CC1 (configuration not stated)	nt	nt	nt	nt	nt	12	nt	nt
CO[C@@H](CN(C)S(=O)(=O)c1ccc(Cl)cc1)[C@H](C)CN(Cc1ccccc1Cl)[C@H](C)CO	nt	nt	nt	1	nt	nt	nt	nt
O=C(COC(=O)c1c2c(nc3ccccc13)/C(=C/c1ccco1)CC2)NC1CCCC1	0	14*	45*	nt	39*	1	43*	32*
COC(=O)c1ccc(C(=O)OC)c(NC(=O)Cc2cccs2)c1	-6	16*	20	4	1	-1	22*	15*
SMILES	TDP2 inh	MBD2 inh	UHRF1 binding	Casp6 inh	LEDGF integ inh	NSD2 HMT inh	UHRF1 ctr MBD2	MBD2 DBD conf
CC(C)C#Cc1cnc2c(c1)C(=O)N([C@@H](C)CO)C[C@@H](C)[C@H](CN(C)C(=O)c1cccnc1)O2	nt	nt	nt	3	nt	nt	nt	nt
CCCC#Cc1cnc2c(c1)C(=O)N([C@H](C)CO)C[C@@H](C)[C@H](CN(C)C(=O)Nc1ccccc1F)O2	nt	nt	nt	2	nt	nt	nt	nt
COc1ccc(NC(=O)CSc2nc3[nH]ncc3c(=O)n2-c2ccccc2OC)cc1OC	6	17*	26*	nt	3	2	5	2
Cc1cc2[nH]c3c4ccccc4nc(C)c3c2cc1C	0	17*	6	0	-1	-2	19	33*
CN(C)CC(=O)N[C@@H]1CC[C@H](CCNC(=O)C2CCC2)O[C@H]1CO	nt	nt	nt	-29	nt	nt	nt	nt
CCCNC(=O)N[C@@H]1CC[C@H](CC(=O)N2CCN(C)CC2)O[C@@H]1CO	nt	nt	nt	0	nt	nt	nt	nt
Cn1c(CC(=O)Nc2ccccc2Cl)nnc1SCC(=O)Nc1nncs1	2	3	3	0	3	2	nt	nt
C[C@H]1CN([C@@H](C)CO)C(=O)c2cc(-c3cccc(C(=O)N(C)C)c3)cnc2O[C@@H]1CN(C)C	nt	nt	nt	1	nt	nt	nt	nt
Cc1noc(C)c1NC(=O)N(C)C[C@@H]1Oc2ccc(NC(=O)NC(C)C)cc2CC(=O)N([C@H](C)CO)C[C@H]1C	nt	nt	nt	-3	nt	nt	nt	nt
COC(=O)C1CCN(C(=O)COC(=O)c2ccc(N3CCCC3=O)cc2)CC1	-1	14*	16	-5	7	0	2	3
COc1ccc2c(c1)c(/C=N/Nc1ccc(C(=O)O)cc1)c(C)n2C	-18	15*	0	1	7	4	7	2
CCOC(=O)CC1C(=O)NCCN1S(=O)(=O)c1cccc(C(F)(F)F)c1 (configuration not stated)	20	1	0	42*	0	0	nt	nt
Cn1nnnc1SCC(=O)NCc1cccc(C(=O)O)c1	0	0	0	nt	5	0	nt	nt
O=c1[nH]c(=S)[nH]c2c1C(c1ccc(Br)cc1)c1c([nH]c(=S)[nH]c1=O)O2	53*	105*	107*	96*	83*	nt	104*	88*
